Results published in ChEMBL document CHEMBL3351931, “Synthesis of natural-like acylphloroglucinols with anti-proliferative, anti-oxidative and tube-formation inhibitory activity” (Eur J Med Chem, 2014).
The source made the active and inactive calls. No cut-off for these calls is given here.

Assays:
[1] = Antioxidant activity in phosphate buffer assessed as trolox equivalents ratio at pH 7.4 after 15 mins by ORAC-fluorescein assay; type: physicochemical; conditions: pH 7.4, 0.25 h
Summary of the method: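 ORAC-FL: fluorescein probe (final 300 nM) in 75 mM phosphate buffer pH 7.4; antioxidant (test compounds 1–5 µM, five concentrations; Trolox 1–8 µM standards) preincubated with fluorescein 15 min at 37 °C. Reaction started with AAPH (final 12 mM). Fluorescence read every min for 80 min (ex 485/em 536 nm). AUC converted to Trolox equivalents; quadruplicate, ≥4 independent assays.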

[2] = Antiproliferative activity against human HMEC1 cells after 72 hrs; type: functional, cell-based; conditions: HMEC-1, 72 h
Summary of the method: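 SV-40T-transfected HMEC-1 seeded 1.5 × 10³ cells/well in ECGM with 10% FCS, supplement mix and antibiotics, 37 °C, 5% CO2. After 24 h, a reference plate was crystal-violet stained for baseline. The remaining cells were given increasing compound concentrations (DMSO stock) for 72 h, then crystal violet stained and read at 540 nm. 0.1% DMSO in ECGM served as negative control. IC50 ± SD from three independent experiments with different passages, hexaplicates per concentration.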

[3] = system: HMEC-1; experiment: Antiangiogenic activity in HMEC1 assessed as inhibition of tube formation at 6.25 to 50 uM after 19 hrs by matrigel assay; type: functional; conditions: Homo sapiens
[4] = system: HMEC-1; experiment: Antiangiogenic activity in HMEC1 assessed as inhibition of tube formation at 12.5 to 100 uM after 19 hrs by matrigel assay; type: functional; conditions: Homo sapiens

| Ratio [1] | SMILES | IC50 [2] [µM] | inhibition [3] | inhibition [4] |
| --- | --- | --- | --- | --- |
| 0.3 | CCCC(C)C(=O)c1c(O)cc(O)c(C/C=C(\C)CCC=C(C)C)c1O (stereo not drawn) | 8.7 |  |  |
| 1.1 | COc1ccc(C(=O)c2c(O)cc3c(c2O)CCC(C)(C)O3)cc1 | 43.4 |  |  |
| 0.4 | CCC(C)C(=O)c1c(O)cc(O)c(C/C=C(\C)CCC=C(C)C)c1O (stereo not drawn) | 11 | Active |  |
| 3 | COc1cc(C(=O)c2c(O)cc3c(c2O)CCC(C)(C)O3)cc(OC)c1O | 23.9 |  |  |
| 0.8 | CC(=O)c1c(O)cc(O)c2c1OC(C)(CCC=C(C)C)CC2 (stereo not drawn) | 20.3 |  |  |

The remaining lines, values behind:

| SMILES | Ratio [1] | IC50 [2] [µM] | inhibition [3] | inhibition [4] |
| --- | --- | --- | --- | --- |
| CC(=O)c1c(O)cc(O)c(C/C=C(\C)CCC=C(C)C)c1O | 1 | 22.5 |  |  |
| COc1cc(C(=O)c2c(O)cc3c(c2O)CCC(C)(C)O3)cc(OC)c1OC |  | 51.5 |  |  |
| CC1(C)CCc2c(cc(O)c(C(=O)c3ccc(O)c(O)c3)c2O)O1 | 2.8 | 0.88 |  |  |
| CC(C)=CCC/C(C)=C/Cc1c(O)cc(O)c(C(=O)C(C)C)c1O | 0.8 | 21 |  |  |
| COc1cc(O)c(CC=C(C)C)c(O)c1C(=O)/C=C/c1ccc(O)cc1 [XANTHOHUMOL] | 2.3 |  |  |  |
| CC1(C)CCc2c(cc(O)c(C(=O)c3cc(O)cc(O)c3)c2O)O1 | 3 | 25.5 |  |  |
| CCC(=O)c1c(O)cc(O)c(C/C=C(\C)CCC=C(C)C)c1O | 0.6 | 22.4 |  |  |
| CCC(C)C(=O)c1c(O)cc(O)c2c1OC(C)(CCC=C(C)C)CC2 (stereo not drawn) | 0.3 |  |  |  |
| CC1(C)CCc2c(cc(O)c(C(=O)c3ccc(O)cc3)c2O)O1 | 6.6 | 53.8 |  |  |
| COc1cc(C(=O)c2c(O)cc3c(c2O)CCC(C)(C)O3)cc(O)c1O | 2.1 | 7.6 |  |  |
| COc1ccc(C(=O)c2c(O)cc3c(c2O)CCC(C)(C)O3)cc1OC | 1.3 | 48 |  | Active |
| CCC(C)C(=O)c1c(O)cc2c(c1O)CCC(C)(C)O2 (stereo not drawn) | 1.2 | 29.3 |  |  |
